This is a sample that favours compounds with a hit; in the whole collection about 9.4% have one here.
Mdm2-MdmX inh: inhibitors of human Mdm2/MdmX interaction; 3% of 330,000 active; O15151+Q00987; SaOS-2 split-luciferase Mdm2/MdmX complementation, luminescence; inhibition, % at 8 µM;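 active = inhibition of at least 50% at 8 µM in the primary screen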
Target sequence (O15151 whole entry, looked up): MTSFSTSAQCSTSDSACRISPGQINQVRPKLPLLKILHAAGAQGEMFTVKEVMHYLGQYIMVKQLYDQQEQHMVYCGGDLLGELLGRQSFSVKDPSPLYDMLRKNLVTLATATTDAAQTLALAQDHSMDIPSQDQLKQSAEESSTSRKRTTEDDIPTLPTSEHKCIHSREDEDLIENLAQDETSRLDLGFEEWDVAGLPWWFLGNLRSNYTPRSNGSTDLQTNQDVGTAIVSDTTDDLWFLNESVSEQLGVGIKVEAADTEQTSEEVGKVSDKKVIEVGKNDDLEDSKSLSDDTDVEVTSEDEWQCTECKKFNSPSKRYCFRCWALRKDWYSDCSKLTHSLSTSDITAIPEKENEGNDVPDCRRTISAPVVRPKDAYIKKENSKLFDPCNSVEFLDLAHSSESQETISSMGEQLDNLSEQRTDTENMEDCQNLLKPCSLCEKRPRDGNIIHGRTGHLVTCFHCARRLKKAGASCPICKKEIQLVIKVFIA
Target sequence (Q00987 whole entry, looked up): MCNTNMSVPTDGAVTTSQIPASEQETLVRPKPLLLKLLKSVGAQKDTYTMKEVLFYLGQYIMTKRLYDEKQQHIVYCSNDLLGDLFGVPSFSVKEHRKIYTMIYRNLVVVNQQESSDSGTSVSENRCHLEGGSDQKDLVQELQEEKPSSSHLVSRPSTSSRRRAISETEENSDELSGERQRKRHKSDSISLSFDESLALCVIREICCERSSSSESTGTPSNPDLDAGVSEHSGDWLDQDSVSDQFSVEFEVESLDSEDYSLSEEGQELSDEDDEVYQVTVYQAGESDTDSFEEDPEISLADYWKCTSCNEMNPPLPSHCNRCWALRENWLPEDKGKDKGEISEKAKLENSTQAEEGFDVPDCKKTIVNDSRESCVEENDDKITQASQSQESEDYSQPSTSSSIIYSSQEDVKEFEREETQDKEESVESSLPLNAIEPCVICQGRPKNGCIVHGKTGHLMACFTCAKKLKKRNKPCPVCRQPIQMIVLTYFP
CSC inhib: cancer stem cell inhibition; AID 2717; 1.1% of 300,000 active; inhibition, % at 7.5 µM; cancer stem cell-like cells viability, luminescence; in the data active = inhibition above about 75%; inconclusive = no clear call, values can overlap the other calls; tested in HMLE shEcad cells
Lmaj promast: Leishmania major promastigote growth inhibition; Leishmania major promastigotes, resazurin fluorescence viability; inhibition, % at 10 µM; 9% of 200,000 active; AID 1063; in the data active = inhibition above about 50%;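 note: promastigotes grown with compound for 44 hours at 28 °C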
Beta cell apopt: blocks beta cell apoptosis; INS-1E cytokine-induced death, ATP luminescence, 48 h; percent of positive-control rescue, neutral wells zero; protection from apoptosis, % (no concentration beside the values); 0.8% of 300,000 active;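 active = Every replicate reaches about 75%, or at least half do and their mean reaches it too, limit read from the data; inconclusive = At least half of replicates reach the limit but their mean does not; inactive = Under half of replicates reach the limit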;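 note: 0% = cytokine-treated negative control wells and 100% = positive control rescue; higher means more ATP so stronger rescue from cytokine killing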
T cruzi inh: blocks replication of Trypanosoma cruzi | inhibition, % (test concentration not listed) | T. cruzi beta-gal in NIH3T3, luminescence, 90 h | AID 1885 | 1.4% of 300,000 active;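 active = mean inhibition across valid replicates above about 55%, limit read from the data; inconclusive = mean below that limit but half or more replicates reach it; inactive = mean below it, under half of replicates reach it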;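 note: signal also drops with host cell toxicity which is not excluded here; 0% = plate median of DMSO wells and 100% = zero luminescence signal; higher percent means less beta-gal luminescence so fewer parasites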
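Test system: β-gal T. cruzi (Tulahuen C4) inside NIH/3T3 cells / Quantity: 5,000 cells/well / Measured by: luminescence from GalScreen with 0.05% NP40, read after 60 min / Medium: DMEM plus 2% FBS / Measure: parasite load inhibition, % / Reagent: Tulahuen C4 trypomastigotes, 5000/well / Schedule: co-culture of at least 90 h after 3 h attachment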
SKKanGAS inh: inhibitors of SKKanGAS S. pyogenes growth in kanamycin (SK-promoter or general growth effect); BacTiter-Glo, 6 h; inhibition, % at 7.5 µM; 1.3% of 300,000 active; AID 1662;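 active = mean replicate score, as percent of positive control median, at least 50; inconclusive = mean below 50 but one replicate at or above 50; inactive = mean and every replicate below 50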;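 note: strain carries kanamycin resistance gene driven by streptokinase promoter and grows in 40 µg/ml kanamycin; loss of luminescence reflects streptokinase promoter inhibition or plain growth inhibition; 0% = median of DMSO wells and 100% = positive control at its reference dose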
The depositor's hits bear a star.

How did CC(=O)Oc1ccc(C2=NN(c3ccccc3)C(c3ccccc3)C2)cc1 (stereo not given) do in these assays?
Mdm2-MdmX inh: 21; CSC inhib: 108*; Beta cell apopt: 1; T cruzi inh: 32; SKKanGAS inh: 65*

What do the screens show for `Cc1c(C)n(Cc2ccccc2)c2ccc(C(=O)OCCN(C)C)cc12`?
Mdm2-MdmX inh: 24; CSC inhib: 85*; Lmaj promast: 100*; Beta cell apopt: -2; T cruzi inh: 35; SKKanGAS inh: -2

Results for C=CCC1(C(=O)NCCO)CCN(C(=O)OC(C)(C)C)CC1 ?
Mdm2-MdmX inh: -18; CSC inhib: -8; Beta cell apopt: -7; T cruzi inh: -14; SKKanGAS inh: 5

What do the screens show for `Cn1c(SCc2ccccc2)nnc1-c1ccc2nonc2c1`?
Mdm2-MdmX inh: 21; CSC inhib: -7; T cruzi inh: 13; SKKanGAS inh: -2

Results for Cc1ccc(S(=O)(=O)NNC(=O)c2cc3cc4ccccc4nc3s2)cc1 ?
Mdm2-MdmX inh: 21; CSC inhib: 6; Lmaj promast: 92*; T cruzi inh: -4; SKKanGAS inh: 13

What do the screens show for `Cc1ccc(OCC(=O)Nc2nc(-c3ccccn3)cs2)c(C)c1`?
Mdm2-MdmX inh: 43; Beta cell apopt: 4; T cruzi inh: 12; SKKanGAS inh: 97*

Results for Cc1ccccc1/C(N)=N/O ?
Mdm2-MdmX inh: 18; CSC inhib: 1; Lmaj promast: -3; Beta cell apopt: -5; T cruzi inh: -6; SKKanGAS inh: 7

How did Nc1nonc1C(=O)NCCN=Cc1ccccc1O do in these assays?
Mdm2-MdmX inh: 7; CSC inhib: -7; Lmaj promast: -1; Beta cell apopt: -6; T cruzi inh: -9; SKKanGAS inh: -1

Results for Cc1cc(N2CCC(C)CC2)nc(-n2nc(C)cc2C)n1 ?
Mdm2-MdmX inh: 16; CSC inhib: -9; Lmaj promast: 97*; Beta cell apopt: 64; T cruzi inh: 27; SKKanGAS inh: 95*

What do the screens show for `COc1ccccc1N1CCN(C(=O)/C=C/c2ccc(C)cc2)CC1`?
Mdm2-MdmX inh: -31; CSC inhib: -21; Lmaj promast: 55*; Beta cell apopt: 1; T cruzi inh: 8; SKKanGAS inh: inconclusive

Results for COc1ccc(NS(=O)(=O)c2ccc(OC)c(N(C)S(=O)(=O)c3ccc(Cl)cc3)c2)cc1 ?
Mdm2-MdmX inh: 9; CSC inhib: -6; Lmaj promast: 100*; Beta cell apopt: 101*; T cruzi inh: 6; SKKanGAS inh: 27

What do the screens show for `COc1ccc(S(=O)(=O)NCc2ccccn2)cc1NC(=O)c1ccc(Cl)cc1`?
Mdm2-MdmX inh: 40; CSC inhib: -7; T cruzi inh: -2; SKKanGAS inh: -6

How did CCOc1ccc(NC(=O)CN(C)C(=O)C2CC(=O)N(c3ccc4c(c3)OCCO4)C2)cc1OCC (stereo not given) do in these assays?
Mdm2-MdmX inh: 12; CSC inhib: -6; Beta cell apopt: -1; T cruzi inh: -13; SKKanGAS inh: 52*

What do the screens show for `CC(=O)Nc1ccc(Oc2ccccc2)cc1`?
Mdm2-MdmX inh: 14; CSC inhib: 6; Beta cell apopt: -5; T cruzi inh: -8; SKKanGAS inh: 7

How did CCCc1cc(=O)[nH]c(-n2[nH]c3c(c2=O)CCCC3)n1 do in these assays?
Mdm2-MdmX inh: 33; CSC inhib: 5; Lmaj promast: 94*; Beta cell apopt: -5; T cruzi inh: 3; SKKanGAS inh: 42

What do the screens show for `CC(=O)Nc1ccc(S(=O)(=O)Nc2nc3ccccc3nc2N2CCc3ccccc3C2)cc1`?
Mdm2-MdmX inh: 5; CSC inhib: -12; Lmaj promast: 85*; Beta cell apopt: -1; T cruzi inh: -8; SKKanGAS inh: 35

Results for CCOc1cccc(OCCOCCNC(C)(C)C)c1 ?
Mdm2-MdmX inh: 7; CSC inhib: 2; Lmaj promast: 28; Beta cell apopt: -1; T cruzi inh: 13; SKKanGAS inh: 2

How did Cc1cccc(N2CCN(C(=O)CCCCCn3c(=S)[nH]c4ccc(N5CCOCC5)cc4c3=O)CC2)c1C do in these assays?
Mdm2-MdmX inh: 31; CSC inhib: 71; Beta cell apopt: 31; T cruzi inh: 65*; SKKanGAS inh: 32

What do the screens show for `CCCN(C(=O)c1c(-c2ccccc2)noc1C)c1c(N)n(Cc2ccccc2)c(=O)[nH]c1=O`?
Mdm2-MdmX inh: -32; Beta cell apopt: -2

What do the screens show for `COc1cc(O)ccc1/C=N/NC(=O)c1ccc([N+](=O)[O-])cc1`?
Mdm2-MdmX inh: 9; CSC inhib: -1; Lmaj promast: 4; Beta cell apopt: -4; T cruzi inh: 2; SKKanGAS inh: -5

What do the screens show for `COc1ccc(CNC(=O)c2c(C)nc3ccccn23)cc1`?
Mdm2-MdmX inh: 11; Lmaj promast: 6; Beta cell apopt: 9; T cruzi inh: -4; SKKanGAS inh: -2

Results for O=C(O)CSc1cccc[n+]1[O-] ?
Mdm2-MdmX inh: -10; CSC inhib: -14; Lmaj promast: -2; Beta cell apopt: -11; T cruzi inh: -1; SKKanGAS inh: 5

Results for COc1cc(OC)cc(-c2nnc(Sc3ccc(C=O)cc3[N+](=O)[O-])o2)c1 ?
Mdm2-MdmX inh: 1; CSC inhib: -1; Lmaj promast: 52*; Beta cell apopt: -1; T cruzi inh: 3; SKKanGAS inh: -15

What do the screens show for `COCCn1c(C)cc(C(=O)CSc2nc3ccccc3c(=O)n2Cc2ccco2)c1C`?
Mdm2-MdmX inh: 37; CSC inhib: 14; Lmaj promast: 78*; Beta cell apopt: 5; T cruzi inh: 18; SKKanGAS inh: 4

What do the screens show for `Cc1ccccc1C(=O)O/N=C(\N)c1ccc([N+](=O)[O-])cc1`?
Mdm2-MdmX inh: 35; CSC inhib: -9; Beta cell apopt: 0; T cruzi inh: 7; SKKanGAS inh: 2

How did COc1ccc(-n2c(=S)[nH]c3ccccc32)cc1 do in these assays?
Mdm2-MdmX inh: 7; CSC inhib: -2; Lmaj promast: 53*; Beta cell apopt: -4; T cruzi inh: -19; SKKanGAS inh: 4

How did O=C(CCC(=O)N1CCOc2ccc(Cl)cc21)NCCN1CCOCC1 do in these assays?
Mdm2-MdmX inh: 13; CSC inhib: -22; Beta cell apopt: 0; T cruzi inh: 0; SKKanGAS inh: -6

How did Cc1cc(NS(=O)(=O)c2ccc(NC(=O)c3ccccc3C)cc2)no1 do in these assays?
Mdm2-MdmX inh: 23; CSC inhib: -3; Beta cell apopt: -3; T cruzi inh: -13; SKKanGAS inh: 6

Assay outcomes (PubChem)
